Measured values from ChEMBL document CHEMBL4376814, “Novel cyclin-dependent kinase 9 (CDK9) inhibitor with suppression of cancer stemness activity against non-small-cell lung cancer” (Eur J Med Chem, 2019).

What was measured:
[1] = target: T1, CDK6/cyclin D3 (Homo sapiens) (UniProt P30281+Q00534); experiment: Inhibition of recombinant full-length human CDK6/cyclinD3 at 1 uM using histone H1 as substrate measured after 40 mins in presence of [gamma33P]ATP by scintillation counting method relative to control; assay type: protein-complex assay
How it was run: (§1)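 Percent inhibition of kinase activity at a single compound concentration, measured by the outsourced Eurofins KinaseProfiler panel. Values are the mean of two independent experiments.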

[2] = target: T2, CDK9/cyclin T1 (Homo sapiens) (UniProt O60563+P50750); experiment: Potency index, ratio of ribociclib IC50 to compound IC50 for inhibition of recombinant full-length human CDK9/cyclinT1; assay type: protein-complex assay
[3] = tested on: NCI-H1299; experiment: Antiproliferative activity against human H1299 cells assessed as inhibition of cell viability at 1 uM after 72 hrs by CCK-8 assay relative to control; assay type: functional; settings: NCI-H1299, 72 h
How it was run: (§2)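 Single-concentration viability screen using CCK-8. Cells were seeded at 3000/well and treated for 72 h. A450 read after 1-4 h with reagent. Percent inhibition calculated against untreated control and blank wells as (Ac−As)/(Ac−Ab)×100%.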

[4] = target: T3, CDK4/Cyclin D3 (Homo sapiens) (UniProt P11802+P30281); experiment: Inhibition of recombinant full-length human CDK4/cyclinD3 at 1 uM using Rb fragment as substrate measured after 40 mins in presence of [gamma33P]ATP by scintillation counting method relative to control; assay type: protein-complex assay; how it was run: as §1
[5] = target: T1, CDK6/cyclin D3 (Homo sapiens); experiment: Inhibition of recombinant full-length human CDK6/cyclinD3 at 500 nM using histone H1 as substrate measured after 40 mins in presence of [gamma33P]ATP by scintillation counting method relative to control; assay type: protein-complex assay; how it was run: as §1
[6] = target: CDK9/cyclin T1 (Homo sapiens, UniProt P50750); experiment: Inhibition of recombinant full-length human CDK9/cyclinT1 using KTFCGTPEYLAPEVRREPRILSEEEQEMFRDFDYIADWC peptide as substrate measured after 40 mins in presence of [gamma33P]ATP by scintillation counting method; assay type: protein-complex assay
How it was run: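 IC50 against CDK9/cyclin T1, determined by the outsourced Eurofins KinaseProfiler service. Values are the mean of two independent experiments.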

[7] = tested on: A549; experiment: Antiproliferative activity against human A549 cells assessed as inhibition of cell viability at 1 uM after 72 hrs by CCK-8 assay relative to control; assay type: functional; settings: A549, 72 h; how it was run: as §2
[8] = tested on: NCI-H1299; experiment: Antiproliferative activity against human H1299 cells assessed as inhibition of cell viability at 10 uM after 72 hrs by CCK-8 assay relative to control; assay type: functional; settings: NCI-H1299, 72 h; how it was run: as §2
[9] = tested on: A549; experiment: Antiproliferative activity against human A549 cells assessed as inhibition of cell viability at 10 uM after 72 hrs by CCK-8 assay relative to control; assay type: functional; settings: A549, 72 h; how it was run: as §2
[10] = target: T2, CDK9/cyclin T1 (Homo sapiens); experiment: Inhibition of recombinant full-length human CDK9/cyclinT1 at 1 uM using KTFCGTPEYLAPEVRREPRILSEEEQEMFRDFDYIADWC peptide as substrate measured after 40 mins in presence of [gamma33P]ATP by scintillation counting method relative to control; assay type: protein-complex assay; how it was run: as §1
[11] = target: T3, CDK4/Cyclin D3 (Homo sapiens); experiment: Inhibition of recombinant full-length human CDK4/cyclinD3 at 500 nM using Rb fragment as substrate measured after 40 mins in presence of [gamma33P]ATP by scintillation counting method relative to control; assay type: protein-complex assay; how it was run: as §1
[12] = target: T2, CDK9/cyclin T1 (Homo sapiens); experiment: Inhibition of recombinant full-length human CDK9/cyclinT1 at 500 nM using KTFCGTPEYLAPEVRREPRILSEEEQEMFRDFDYIADWC peptide as substrate measured after 40 mins in presence of [gamma33P]ATP by scintillation counting method relative to control; assay type: protein-complex assay; how it was run: as §1
[13] = tested on: SiHa; experiment: Antiproliferative activity against human SiHa cells assessed as inhibition of cell viability at 10 uM after 72 hrs by CCK-8 assay relative to control; assay type: functional; how it was run: as §2
[14] = tested on: MCF7; experiment: Antiproliferative activity against human MCF7 cells assessed as inhibition of cell viability at 500 nM after 72 hrs by CCK-8 assay relative to control; assay type: functional; settings: MCF7, 72 h; how it was run: as §2
[15] = tested on: SiHa; experiment: Antiproliferative activity against human SiHa cells assessed as inhibition of cell viability at 500 nM after 72 hrs by CCK-8 assay relative to control; assay type: functional; how it was run: as §2
[16] = tested on: HepG2; experiment: Antiproliferative activity against human HepG2 cells assessed as inhibition of cell viability at 500 nM after 72 hrs by CCK-8 assay relative to control; assay type: functional; settings: HepG2, 72 h; how it was run: as §2
[17] = tested on: HepG2; experiment: Antiproliferative activity against human HepG2 cells assessed as inhibition of cell viability at 10 uM after 72 hrs by CCK-8 assay relative to control; assay type: functional; settings: HepG2, 72 h; how it was run: as §2
[18] = tested on: MCF7; experiment: Antiproliferative activity against human MCF7 cells assessed as inhibition of cell viability at 10 uM after 72 hrs by CCK-8 assay relative to control; assay type: functional; settings: MCF7, 72 h; how it was run: as §2

CDK9/cyclin T1, sequence (O60563 whole entry): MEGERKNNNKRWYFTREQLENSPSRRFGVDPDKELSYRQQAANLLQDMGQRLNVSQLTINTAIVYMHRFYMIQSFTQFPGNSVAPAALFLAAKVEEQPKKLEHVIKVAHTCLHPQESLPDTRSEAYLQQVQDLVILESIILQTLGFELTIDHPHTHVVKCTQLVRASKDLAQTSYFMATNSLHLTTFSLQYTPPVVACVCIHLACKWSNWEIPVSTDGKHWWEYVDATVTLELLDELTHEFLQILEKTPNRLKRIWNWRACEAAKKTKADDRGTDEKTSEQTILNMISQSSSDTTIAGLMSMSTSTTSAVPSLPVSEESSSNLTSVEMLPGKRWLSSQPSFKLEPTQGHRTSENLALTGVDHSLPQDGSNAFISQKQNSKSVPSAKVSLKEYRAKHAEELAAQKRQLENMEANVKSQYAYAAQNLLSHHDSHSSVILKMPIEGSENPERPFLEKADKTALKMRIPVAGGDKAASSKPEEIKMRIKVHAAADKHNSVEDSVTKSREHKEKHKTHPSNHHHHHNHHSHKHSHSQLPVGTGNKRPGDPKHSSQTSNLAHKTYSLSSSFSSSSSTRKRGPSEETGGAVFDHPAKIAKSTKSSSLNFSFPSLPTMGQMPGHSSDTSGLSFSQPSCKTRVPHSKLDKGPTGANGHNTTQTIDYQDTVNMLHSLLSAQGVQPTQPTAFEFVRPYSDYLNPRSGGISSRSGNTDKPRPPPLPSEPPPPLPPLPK
CDK9/cyclin T1, sequence (P50750 whole entry): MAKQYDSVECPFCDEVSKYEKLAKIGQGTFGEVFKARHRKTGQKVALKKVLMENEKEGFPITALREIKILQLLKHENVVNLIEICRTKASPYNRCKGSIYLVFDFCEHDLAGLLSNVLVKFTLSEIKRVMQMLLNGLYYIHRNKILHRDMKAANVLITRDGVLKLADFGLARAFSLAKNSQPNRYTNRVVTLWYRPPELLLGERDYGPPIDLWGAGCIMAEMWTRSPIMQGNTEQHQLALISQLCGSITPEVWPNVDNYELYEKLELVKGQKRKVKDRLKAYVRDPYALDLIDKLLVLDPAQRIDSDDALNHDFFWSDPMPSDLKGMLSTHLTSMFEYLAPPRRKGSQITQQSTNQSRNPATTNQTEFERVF

Compound	inhibition [1] [%]	Ratio IC50 [2]	inhibition [4] [%]	inhibition [5] [%]	IC50 [6] [nM]	inhibition [10] [%]	inhibition [11] [%]	inhibition [12] [%]	inhibition at 1 µM [3] [%]	inhibition at 1 µM [7] [%]	inhibition at 10 µM [8] [%]	inhibition at 10 µM [9] [%]	inhibition at 10 µM [13] [%]	inhibition at 0.5 µM [14] [%]	inhibition at 0.5 µM [15] [%]	inhibition at 0.5 µM [16] [%]	inhibition at 10 µM [17] [%]	inhibition at 10 µM [18] [%]
CN(C)C(=O)c1cc2cnc(Nc3ccc(S(=O)(=O)NCCCCCCCN=C=S)cc3)nc2n1C1CCCC1	77	> 20	86	45	9	97	84	97	58.9	32.6	83	101						
CN(C)C(=O)c1cc2cnc(Nc3cccc(NC(=O)CCCCCCCN=C=S)c3)nc2n1C1CCCC1	74		80	23	15	96	59	98	50.6	44.6	86.9	96.7						
CN(C)C(=O)c1cc2cnc(Nc3ccc(C(=O)NCCCCCCCN=C=S)cc3)nc2n1C1CCCC1	85		83	56	12	97	74	99	75.7	73.7	107	101	95	85	90	68	89	99
CN(C)C(=O)c1cc2cnc(Nc3ccc(C(=O)NCCCCN=C=S)cc3F)nc2n1C1CCCC1	86		89	38	6	96	76	97	28.7	-7	78.9	24.4						
CN(C)C(=O)c1cc2cnc(Nc3ccc(C(=O)NCCCCCN=C=S)cc3F)nc2n1C1CCCC1	81		86	30	11	96	72	96	36.1	-1.6	86.7	15.6						
CN(C)C(=O)c1cc2cnc(Nc3ccc(S(=O)(=O)NCCCCCCN=C=S)cc3)nc2n1C1CCCC1	81	> 20	89	41	9	96	78	98	42.4	49.5	70.6	101						

Second part, led by results:

inhibition [1] [%]	Ratio IC50 [2]	inhibition [4] [%]	inhibition [5] [%]	IC50 [6] [nM]	inhibition [10] [%]	inhibition [11] [%]	inhibition [12] [%]	Compound	inhibition at 1 µM [3] [%]	inhibition at 1 µM [7] [%]	inhibition at 10 µM [8] [%]	inhibition at 10 µM [9] [%]	inhibition at 10 µM [13] [%]	inhibition at 0.5 µM [14] [%]	inhibition at 0.5 µM [15] [%]	inhibition at 0.5 µM [16] [%]	inhibition at 10 µM [17] [%]	inhibition at 10 µM [18] [%]
82		86	41	10	97	75	98	CN(C)C(=O)c1cc2cnc(Nc3ccc(C(=O)NCCCN=C=S)cc3F)nc2n1C1CCCC1	9.27	16.7	78.5	60.2						
52		67		50	92	60	90	CN(C)C(=O)c1cc2cnc(Nc3ccc(C(=O)NCCCCCCCN=C=S)cc3F)nc2n1C1CCCC1	-9.23	0.05	35.8	12.7						
78		89	34	34	94	68	95	CN(C)C(=O)c1cc2cnc(Nc3ccc(C(=O)NCCCCCCN=C=S)cc3F)nc2n1C1CCCC1	29.1	-11.8	77.6	22.9						
68		46	21	68	94		90	CN(C)C(=O)c1cc2cnc(Nc3ccc(C(=O)NCCCN=C=S)cc3O)nc2n1C1CCCC1	10.3	55.9	24.2	73						
49		72		25	95	62	96	CN(C)C(=O)c1cc2cnc(Nc3ccc(NC(=O)CCCCCCCN=C=S)cc3F)nc2n1C1CCCC1	7.5	8.65	14	94.1						
60		59		33	92		91	CN(C)C(=O)c1cc2cnc(Nc3ccc(C(=O)NCCCCCN=C=S)cc3O)nc2n1C1CCCC1	22.6	23.1	80.7	30.7						
